CHOP UPR activ – apoptotic UPR (CHOP) activation; CHO-CHOP luciferase reporter, luminescence; percent of tunicamycin response over DMSO baseline; activation, % at 10 µM; 0.34% of 330,000 active;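 active = at 10 µM dose, activation of 40% or more, normalized to positive control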
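System: CHO-CHOP luciferase reporter cell line | Buffer or medium: F12 medium containing 10% fetal bovine serum | Doses: One dose, 10 µM in 0.5% DMSO | Times: 6 h compound exposure at 37 °C after overnight seeding | Signal: Luciferase luminescence | Read-out: % activation vs tunicamycin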
UPR XBP1 act – activators of adaptive arm of unfolded protein response (XBP1); CHO-XBP1 luciferase reporter, IRE1-XBP1 UPR activation, luminescence; percent of tunicamycin response, DMSO as zero; activation, % at 20 µM; 0.33% of 330,000 active;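 active = versus positive control, 20 µM dose yields 30% or more activation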
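incubation = overnight seeding at 37 °C, 6 h compound treatment at 37 °C | assay system = CHO-XBP1 cells stably carrying IRE1-XBP1-driven luciferase reporter | input = 1000 cells per well | detection = luciferase luminescence | dosing = single point, 20 µM final compound, 1% DMSO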
Jurkat NFkB inh – lowers PMA/ionomycin-induced NF-kB signal in Jurkat cells | PMA/ionomycin-induced NF-kB luciferase reporter, luminescence | inhibition, % at 4 µM | 0.53% of 330,000 active; in the data active = inhibition above about 50%
CHOP inhibitor – inhibitors of CHOP induction in ER stress response; CHO-K1 CHOP-promoter luciferase, tunicamycin-induced, 15-18 h; 3.8% of 220,000 active; AID 2732; inhibition, % at 10 µM;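 active = compounds that reduced the stress-induced luciferase reporter signal by more than about 70% of percent inhibition, limit read from the data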
697 NFkB inh – lowers PMA/ionomycin-induced NF-kB signal in 697 B cells; 697 B-cell NF-kB luciferase reporter, 16 h; inhibition, % at 4 µM; 0.33% of 330,000 active; in the data active = inhibition above about 35%
Hits are given with their value; - = inactive; . = not tested or not shown. This is one part of a sample in which hits are shown more often than they occur.

SMILES | CHOP UPR activ | UPR XBP1 act | Jurkat NFkB inh | CHOP inhibitor | 697 NFkB inh
CCOC(=O)Cc1csc(NC(=O)c2csc3c2CCCC3)n1 | - | - | - | 76 | -
CCOc1ccc(OCCSc2nc3ccccc3o2)cc1 | - | - | - | 76.9 | -
Cc1ccc(NS(=O)(=O)c2ccc(NC(=O)c3ccccc3C(=O)O)cc2)cc1C | - | - | - | . | -
CC(C)N1CCN(Cc2ccc(OC3CCCC3)cc2)CC1CCO (stereo not given) | - | - | - | . | -
Cc1ccc(-c2ccc(/C=N/N3C(=O)C4C5C=CC(CC5)C4C3=O)o2)c([N+](=O)[O-])c1 (stereo not given) | - | - | - | 88.8 | -
COC(=O)c1c(NC(=O)C2CCCCC2)sc2c1CC(C)(C)NC2(C)C | - | - | - | . | -
Cc1cccc(Oc2cc([N+](=O)[O-])cc3c2C(=O)Nc2ccccc2O3)c1 | - | - | - | 92 | -
COc1ccc2[nH]c(C)c(CCN(Cc3cccs3)C(=S)Nc3ccccc3)c2c1 | - | - | - | 70 | -
O=C(NC(NC(=O)c1ccccc1)c1ccccc1)c1ccccc1 | - | - | - | 79.6 | -
Cc1ccc(NC(=O)CSC2=NN3CCCC(=O)N=C3S2)cc1Cl | - | - | - | . | -
CC(C/C=N/NC(=O)COc1cc(Cl)ccc1Cl)c1ccccc1 (stereo not given) | - | - | - | 79 | -
CCC(C)C(NC(=O)c1ccccc1NC(=O)c1ccc(OC)cc1)C(=O)NCc1ccco1 (stereo not given) | - | - | - | 71 | -
Cc1ccc(C(=O)CC(=O)c2ccccc2C)c(O)c1 | - | - | - | . | -
CCC(C(=O)OCC(=O)Nc1cc(Cl)cc(Cl)c1)c1ccccc1 (stereo not given) | - | - | - | 92 | -
COc1ccc(/C=C/c2ccc(=O)n(Cc3ccccc3)n2)cc1 | - | - | - | - | -
O=C(COC(=O)C1CCCCC1)Nc1cccc(Br)c1 | - | - | - | . | -
Cc1ccc(C(C)C)c(OCC(=O)NN=C2CCCCCCC2)c1 | - | - | - | 83 | -
CC(C)OC(=O)CSc1nc(Cc2ccccc2)nc2ccccc12 | - | - | - | 75.5 | -
Cc1nn(-c2ccccn2)c(C)c1Oc1ccccc1O | - | - | - | - | -
CC(C)C[C@H](NC(=O)c1nc[nH]c1C(=O)N1CCc2ccccc2C1)C(=O)OCc1ccccc1 | - | - | - | 92 | -
CC(C)(C)C(=O)NC(=S)Nc1cc(C(F)(F)F)ccc1N1CCOCC1 | - | - | - | - | -
CNc1oc(-c2ccc(Cl)cc2)nc1P(=O)(c1ccccc1)c1ccccc1 | - | - | - | 71 | -
O=Cc1cn(-c2ccccc2)nc1-c1ccc(F)cc1 | - | - | - | . | -
CCC1C/C(=C\c2cccnc2)C(=O)/C(=C/c2cccnc2)C1 (stereo not given) | . | . | . | 105.6 | .
CCCn1c(NC(=O)c2ccc(Br)cc2)nc2ccccc21 | - | - | - | 83 | -
SMILES | CHOP UPR activ | UPR XBP1 act | Jurkat NFkB inh | CHOP inhibitor | 697 NFkB inh
COc1cccc(/C=N/Nc2ccnc(=O)[nH]2)c1O | - | - | - | . | -
COc1ccc(S(=O)(=O)n2cnc3cc(C)c(C)cc32)cc1C | - | - | - | 70.3 | -
CCCCNC(=O)C(C1CCCCC1)N(CCN(C)C)C(=O)CCCN1C(=O)NC(c2ccc(-c3ccccc3)cc2)C(C(=O)OCc2ccccc2)=C1C (stereo not given) | - | 41 | . | . | -
COC(=O)c1cccnc1-n1c(=O)c2cccnc2n(Cc2cccc(C(F)(F)F)c2)c1=O | - | - | - | - | -
Cc1ccc2nc(-c3ccc(NC(=O)CN(c4ccccc4C)S(C)(=O)=O)cc3)sc2c1 | - | - | - | 70 | -
CCOc1ccc(NS(=O)(=O)c2ccc(NC(=S)NC(=O)CC(C)C)cc2)cc1 | - | - | - | 92 | -
O=C(Nc1cccc(S(=O)(=O)Nc2ccc(Cl)cc2)c1)c1cc2c(s1)CCCC2 | - | - | - | 75.9 | -
CCOc1cccc(-c2nn(-c3ccccc3)cc2/C=C(/C#N)C(=O)NCCCn2ccnc2)c1 | - | - | - | 95 | -
CCO[C@@H]1OC(C(=O)N2CCN(Cc3ccc4c(c3)OCO4)CC2)=C[C@H](C2CC2)[C@H]1CCCO | - | - | - | - | -
CCN=C1S/C(=C\c2ccc(-c3cccc(C(=O)O)c3)o2)C(=O)N1CC | - | - | - | - | -
O=c1c2nncn2c2cc(C(F)(F)F)ccc2n1CCNc1ncc(C(F)(F)F)cc1Cl | - | - | - | 85 | -
Cc1ccc(C)c(S(=O)(=O)NC(C)C(=O)Nc2ccc(-c3nc4ccccc4s3)cc2)c1 (stereo not given) | - | - | - | 80 | -
Cc1ccc2c(C(=O)CNc3nncs3)c(C)[nH]c2c1 | - | - | - | - | -
COc1ccc(C(=O)/C=C2/C(=O)Nc3ccccc32)cc1OC | 48 | - | - | . | -
CN(C)c1ccc(N/C(N)=N/c2nc(C(F)(F)F)cc(C(F)(F)F)n2)cc1 | - | - | - | 85 | -
O=C(O)C1CCCC[C@H]1C(=O)Nc1ncc([N+](=O)[O-])s1 (stereo not given in full) | - | - | - | . | -
CC(=O)c1c(C)oc2c1C(=O)c1ccccc1C2=O | . | . | . | 73 | .
COc1ccc(NC(=O)n2ncc3cc(Cl)ccc32)cc1OC | - | - | - | . | -
O=c1[nH]c(NNC(=S)NCc2ccccc2)nc2c1C1(CCCCC1)Cc1ccccc1-2 | - | - | - | 87 | -
c1cc2c(cc1Nc1nc(-c3ccc4c(c3)OCO4)cs1)OCCO2 | - | - | - | - | -
COc1ccc(C(CCN2CCCC(C)C2)c2c(OC)cc(OC)c3c(C)cc(=O)oc23)cc1 (stereo not given) | - | - | - | - | -
CC(=O)Nc1cccc(NS(=O)(=O)c2ccccc2[N+](=O)[O-])c1 | - | - | - | - | -
CCOc1cc(C)nc(N2CCCC(C(=O)NCc3ccccc3F)C2)n1 (stereo not given) | - | - | - | 71 | -
Cc1ccc(N=Nc2c(N)[nH]n3c(=O)cc(-c4ccccc4)nc23)cc1 | - | - | - | 75.4 | -
O=C(NC(=S)Nc1ccc(S(=O)(=O)Nc2nccs2)cc1)c1cccc(F)c1 | - | - | - | - | -
SMILES | CHOP UPR activ | UPR XBP1 act | Jurkat NFkB inh | CHOP inhibitor | 697 NFkB inh
O=C(CSc1ccsc1[N+](=O)[O-])N1CCN(c2ccc(Cl)cc2)CC1 | - | - | - | - | -
CN1C(=O)/C(=C/c2cn(CC(=O)NCc3ccco3)c3ccccc23)NC1=S | - | - | - | - | -
O=C(NCc1cccnc1)c1ccc(COc2ccc3c(c2)CCC3)o1 | - | - | - | - | -
CN1CC(C(=O)Nc2ccc(F)c(Cl)c2)CC1=O (stereo not given) | - | - | - | . | -
COc1cc(C)ccc1OCCOCCOc1c(C)cc(C)cc1Br | - | - | - | 84 | -
COc1ccc(C(=O)NC(C(=O)NCC2(N3CCCCC3)CCCCC2)C(C)C)cc1 (stereo not given) | - | - | - | . | -
COc1ccc2nc(C)cc(SCC(=O)NNC(=O)COc3ccccc3)c2c1 | - | - | - | - | -
C(=N\n1cnnc1)/c1ccc(OCc2ccccc2)cc1 | - | - | - | - | -
COC(=O)c1ccc(N=NNc2ccccc2)cc1 | - | - | - | - | -

Compound activity from PubChem BioAssay.
